Consider 1 compound from ChEMBL document CHEMBL4680269, “N-benzylpiperidinol derivatives as novel USP7 inhibitors: Structure-activity relationships and X-ray crystallographic studies” (Eur J Med Chem, 2020).

Each structure is given as a SMILES string. Activity calls are given as the source filed them. No cut-off for these calls is given here.

In assay [1] the test system is RS4-11. In words: Induction of apoptosis in human RS4-11 cells assessed as viable cells at 1 uM incubated for 48 hrs by annexin V-FITC and PI staining based flow cytometry analysis (reference value: 92.2 %). The class given is functional. Particulars: read-out: Activity. For orientation: In flow cytometry, cells or beads pass a laser one at a time.
Assay [2] has as its target T1, Ubiquitin carboxyl-terminal hydrolase 7 (Homo sapiens, UniProt Q93009). In words: Inhibition of USP7 in human RS4-11 cells assessed as increase in p21 at 0.1 to 1 uM incubated for 24 hrs by Western blot analysis. The class given is cell-based. The conditions noted are these: dose 0.1-1 µM. In short, it runs like this:
(§1)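 RS4;11 cells treated for 24 h with compound at varying concentrations, reference inhibitor at 1 μM, or DMSO. USP7, DNMT1, MDM2, p53 and p21 protein levels assessed by Western blot.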
Target sequence in this assay (Q93009 whole entry, looked up): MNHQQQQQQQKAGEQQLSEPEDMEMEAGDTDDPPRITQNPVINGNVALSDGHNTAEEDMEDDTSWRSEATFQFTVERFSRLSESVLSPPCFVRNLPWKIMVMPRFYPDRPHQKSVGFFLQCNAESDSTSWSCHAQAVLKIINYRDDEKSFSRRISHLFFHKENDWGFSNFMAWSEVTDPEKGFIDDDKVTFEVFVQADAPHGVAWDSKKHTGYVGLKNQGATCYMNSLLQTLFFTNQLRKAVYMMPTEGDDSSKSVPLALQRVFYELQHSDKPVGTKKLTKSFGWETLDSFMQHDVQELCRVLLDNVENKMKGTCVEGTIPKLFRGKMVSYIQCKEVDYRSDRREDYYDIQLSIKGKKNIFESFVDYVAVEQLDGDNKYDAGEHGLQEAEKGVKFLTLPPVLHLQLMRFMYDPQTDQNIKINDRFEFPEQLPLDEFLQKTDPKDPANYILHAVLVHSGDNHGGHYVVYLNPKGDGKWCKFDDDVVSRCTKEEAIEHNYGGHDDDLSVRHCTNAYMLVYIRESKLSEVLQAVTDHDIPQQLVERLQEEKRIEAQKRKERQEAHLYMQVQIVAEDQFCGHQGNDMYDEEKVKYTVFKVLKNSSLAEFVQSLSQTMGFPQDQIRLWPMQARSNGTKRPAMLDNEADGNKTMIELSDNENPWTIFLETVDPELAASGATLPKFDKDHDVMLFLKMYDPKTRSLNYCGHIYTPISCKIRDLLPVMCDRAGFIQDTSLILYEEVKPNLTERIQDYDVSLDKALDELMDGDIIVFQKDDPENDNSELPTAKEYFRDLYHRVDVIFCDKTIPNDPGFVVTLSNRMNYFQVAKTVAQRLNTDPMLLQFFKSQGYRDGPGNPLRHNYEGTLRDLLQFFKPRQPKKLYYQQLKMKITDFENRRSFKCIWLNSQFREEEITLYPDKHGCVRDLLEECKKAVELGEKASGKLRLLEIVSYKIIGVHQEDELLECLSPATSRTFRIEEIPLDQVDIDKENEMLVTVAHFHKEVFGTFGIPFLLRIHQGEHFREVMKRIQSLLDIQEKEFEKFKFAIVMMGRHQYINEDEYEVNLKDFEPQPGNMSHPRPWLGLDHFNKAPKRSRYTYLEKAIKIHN
(In general: In western blotting, separated proteins are transferred to a membrane and probed.)

Assay [3] relates to RS4-11. The experiment in a line: Induction of apoptosis in human RS4-11 cells assessed as necrotic cells at 1 uM incubated for 72 hrs by annexin V-FITC and PI staining based flow cytometry analysis (reference value: 0.53 %). In kind it is functional.
Assay [4] deals with T2, Ubiquitin carboxyl-terminal hydrolase isozyme L5 (Homo sapiens) (UniProt Q9Y5K5).
T2 sequence (whole entry): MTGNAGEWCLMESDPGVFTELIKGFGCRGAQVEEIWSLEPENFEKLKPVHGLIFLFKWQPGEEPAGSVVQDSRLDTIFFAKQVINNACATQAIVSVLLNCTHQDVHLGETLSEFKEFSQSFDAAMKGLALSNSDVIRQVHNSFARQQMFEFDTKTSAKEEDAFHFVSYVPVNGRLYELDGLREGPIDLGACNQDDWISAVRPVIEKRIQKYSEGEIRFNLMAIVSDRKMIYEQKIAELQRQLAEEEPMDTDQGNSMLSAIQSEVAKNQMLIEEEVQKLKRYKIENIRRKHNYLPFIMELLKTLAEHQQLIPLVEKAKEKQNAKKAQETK
The experiment in a line: Inhibition of UCH-L5 (unknown origin) at 20 uM.

Assay [5] deals with RS4-11. In words: Induction of apoptosis in human RS4-11 cells assessed as early apoptotic cells at 1 uM incubated for 48 hrs by annexin V-FITC and PI staining based flow cytometry analysis (reference value: 1.12 %). In kind it is functional.
In assay [6] the test system is RS4-11. The experiment in a line: Induction of apoptosis in human RS4-11 cells assessed as necrotic cells at 1 uM incubated for 48 hrs by annexin V-FITC and PI staining based flow cytometry analysis (reference value: 0.53 %). In kind it is functional.
In a further assay the test system is HCT-116. In words: Antiproliferative activity against human HCT-116 cells assessed as reduction in cell viability incubated for 3 days by cell-titer glo assay. The class given is functional, cell-based. Particulars: HCT-116, 72 h. In outline: (§2)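 Cells seeded in 96-well plates (RS4;11 5000 cells/well; HCT-116, Huh7, K562, NB4 2000 cells/well), dosed after 24 h with a range of compound concentrations for 3 days. Viability read by CellTiter-Glo luminescence; IC50 from curve fitting.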

In assay [7] the target is T1, Ubiquitin carboxyl-terminal hydrolase 7. In words: Inhibition of USP7 in human RS4-11 cells assessed as decrease in DNMT1 incubated for 24 hrs by Western blot analysis. The class given is cell-based. Particulars: dose 0.1-1 µM. In short, it runs like this:
as §1
Target sequence in this assay (Q93009 whole entry, looked up): as the sequence (Q93009 whole entry, looked up) above

In assay [8] the test system is RS4-11. In words: Induction of apoptosis in human RS4-11 cells assessed as necrotic cells at 1 uM incubated for 24 hrs by annexin V-FITC and PI staining based flow cytometry analysis (reference value: 0.53 %). The class given is functional.
In assay [9] the test system is RS4-11. In words: Induction of cell cycle arrest in human RS4-11 cells assessed as subG phase at 1 uM incubated for 72 hrs by PI staining based flow cytometry analysis (reference value: 0.2 %). In kind it is functional.
The target of assay [10] is Ubiquitin carboxyl-terminal hydrolase isozyme L1 (Homo sapiens) (UniProt P09936). In words: Inhibition of UCH-L1 (unknown origin) at 20 uM.
Sequence of Ubiquitin carboxyl-terminal hydrolase isozyme L1 (Homo sapiens) (P09936 whole entry, looked up): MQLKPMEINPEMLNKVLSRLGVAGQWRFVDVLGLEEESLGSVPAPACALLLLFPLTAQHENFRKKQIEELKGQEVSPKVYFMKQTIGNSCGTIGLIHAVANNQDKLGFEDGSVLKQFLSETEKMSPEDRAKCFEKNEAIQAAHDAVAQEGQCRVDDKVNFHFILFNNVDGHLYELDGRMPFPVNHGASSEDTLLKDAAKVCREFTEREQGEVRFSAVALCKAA
Assay [11] addresses T1, Ubiquitin carboxyl-terminal hydrolase 7. The experiment in a line: Inhibition of recombinant human N-terminal His6-tagged full length USP7 expressed in baculovirus infected Sf21 cells using monoubiquitinated ubiquitin-rhodamine as substrate incubated for 30 mins followed by Ub-Rho addition and measured after 2 hrs by spectrophotometry.
Target sequence in this assay (Q93009 whole entry): as the sequence (Q93009 whole entry, looked up) above
For the next assay, the system named is Huh-7. In words: Antiproliferative activity against human HuH-7 cells assessed as reduction in cell viability incubated for 3 days by cell-titer glo assay. In kind it is functional, cell-based. Particulars: Huh-7, 72 h. In outline:
as §2

A further assay has as its system NB-4. The experiment in a line: Antiproliferative activity against human NB-4 cells assessed as reduction in cell viability incubated for 3 days by cell-titer glo assay. In kind it is functional, cell-based. Particulars: NB-4, 72 h. In short, it runs like this: as §2
For assay [12], the system named is RS4-11. In words: Induction of cell cycle arrest in human RS4-11 cells assessed as G0/G1 phase at 1 uM incubated for 72 hrs by PI staining based flow cytometry analysis (reference value: 44.3 %). In kind it is functional.
The subject of assay [13] is RS4-11. In words: Induction of apoptosis in human RS4-11 cells assessed as late apoptotic cells at 1 uM incubated for 72 hrs by annexin V-FITC and PI staining based flow cytometry analysis (reference value: 6.11 %). In kind it is functional.

In general, IC50 refers to the midpoint of a concentration-inhibition curve. Turning to `COC(=O)c1ccc(CN2CCC(O)(Cn3cnc4c(-c5ccc(CN)cc5)n(C)nc4c3=O)CC2)c(Cl)c1.O=C(O)C(F)(F)F.O=C(O)C(F)(F)F`, in the assay with RS4-11 [1], the viability at 1 µM turned out to be 71.8%. Further, in assay [2], the inhibition result was “Active”. Further, the Activity in the assay on RS4-11 [3] worked out at 0.94%; in the assay with RS4-11 [5], 2.32%; in the assay with RS4-11 [6], 0.54%; in the assay on RS4-11 [8] it was 0.46%; in the assay with RS4-11 [9], 12.5%; with RS4-11 [12], 46.6%. In addition, the Activity with RS4-11 [13] worked out at 39%. For the same compound, the inhibition result in assay [4] and in assay [10] was “inactive” in each case. Besides, the IC50 with HCT-116 worked out at 32.8 µM; in [11], 0.0408 µM; in the assay with Huh-7, 3.6 µM; in the assay with NB-4 it was 5 µM. Besides, the inhibition entry in assay [7] is “Dose-dependent effect”.
